From ChEMBL document CHEMBL1141134, “Scaffold hopping with molecular field points: identification of a cholecystokinin-2 (CCK2) receptor pharmacophore and its use in the design of a prototypical series of pyrrole- and imidazole-based CCK2 antagonists” (J Med Chem, 2005)
pKi: −log10 of the molar value.

Experiments:
[1] = Log D value was measured in octanol/buffer (pH 7.5); type: physicochemical
In short: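 Partition between octanol and buffer at pH 7.5.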

[2] = target: T1, Gastrin/cholecystokinin type B receptor (Mus musculus, UniProt P56481); assay: Inhibition of 20 pM [125I]BH-CCK-8S binding to mouse cortical membrane Cholecystokinin 2 receptor
T1 sequence (P56481 whole entry): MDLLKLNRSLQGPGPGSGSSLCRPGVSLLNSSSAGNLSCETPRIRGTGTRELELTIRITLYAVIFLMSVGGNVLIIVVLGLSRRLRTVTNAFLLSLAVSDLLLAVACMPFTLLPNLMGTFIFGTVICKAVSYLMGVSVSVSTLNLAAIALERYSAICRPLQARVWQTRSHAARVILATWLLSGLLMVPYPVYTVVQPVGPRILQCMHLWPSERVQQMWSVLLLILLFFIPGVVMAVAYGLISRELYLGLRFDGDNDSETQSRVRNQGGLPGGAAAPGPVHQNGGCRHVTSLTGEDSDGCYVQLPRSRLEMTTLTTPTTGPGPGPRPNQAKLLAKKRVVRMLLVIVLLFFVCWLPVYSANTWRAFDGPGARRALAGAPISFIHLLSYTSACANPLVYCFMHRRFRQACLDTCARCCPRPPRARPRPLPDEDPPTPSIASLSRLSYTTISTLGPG
In short: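 Competition binding in mouse cortical membrane homogenates against 20 pM [125I]BH-CCK-8S tracer; pKi ± SEM from at least three separate experiments.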

[3] = Percent material excreted unchanged was detected in the bile by i.v. administration (1 or 10 uM/Kg) to anesthetized rat; type: ADME; details: iv, read-out: Activity
In short: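 Anesthetized rats, iv bolus at 1 or 10 μmol/kg; bile duct cannulated, bile collected in 15 min intervals over 150 min total; unchanged compound in bile quantified by HPLC, expressed as percent of dose. Compounds given as bis(N-methyl-D-glucamine) salts.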

[4] = target: T2, Cholecystokinin receptor type A (Cavia porcellus, UniProt Q63931); assay: Inhibition of 20 pM [125I]BH-CCK-8S binding to guinea pig pancreas membrane Cholecystokinin 1 receptor
T2 sequence (Q63931 whole entry): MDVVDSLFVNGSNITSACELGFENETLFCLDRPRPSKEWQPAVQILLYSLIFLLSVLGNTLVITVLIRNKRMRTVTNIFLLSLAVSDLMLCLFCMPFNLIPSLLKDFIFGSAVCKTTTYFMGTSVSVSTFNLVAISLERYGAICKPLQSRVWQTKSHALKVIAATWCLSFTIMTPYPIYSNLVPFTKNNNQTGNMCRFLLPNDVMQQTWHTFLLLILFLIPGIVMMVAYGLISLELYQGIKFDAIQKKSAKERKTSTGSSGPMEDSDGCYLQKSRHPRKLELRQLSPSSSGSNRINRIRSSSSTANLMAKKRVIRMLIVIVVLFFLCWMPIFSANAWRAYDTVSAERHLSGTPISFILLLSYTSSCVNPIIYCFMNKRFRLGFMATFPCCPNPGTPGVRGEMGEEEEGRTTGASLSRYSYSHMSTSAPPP
In short: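 Competition binding in guinea pig pancreas cell homogenates against 20 pM [125I]BH-CCK-8S; pKi ± SEM derived from at least three separate experiments.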

[5] = Percent material excreted unchanged was detected in the bile by i.v. administration (10 uM/Kg) to anesthetized rat; type: ADME; details: iv, read-out: Activity
In short: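 Anesthetized rats dosed iv bolus at 10 μmol/kg; bile duct cannulated, bile collected in 15 min intervals over 150 min total; unchanged compound measured by HPLC, reported as percent excreted.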

[6] = target: T3, Gastrin/cholecystokinin type B receptor (Mus musculus) (UniProt P56481); assay: Loss of Cholecystokinin 2 receptor activity relative to parent compound; type: functional
T3 sequence (whole entry): T1 sequence (P56481 whole entry)

SMILES | logD [1] | pKi [2] | dose excreted [3] | pKi [4] | dose excreted [5] | Activity [6]
CNC[C@H](O)[C@@H](O)[C@H](O)[C@H](O)CO.O=C(O)c1cc(NC(=O)[C@H](Cc2ccccc2)NC(=O)c2cc3[nH]cnc3cc2C(=O)NCC23CC4CC(CC(C4)C2)C3)cc(C(=O)O)c1 | -2.3 | 8.30 | 45% | 5.80 |  | 
CNC[C@H](O)[C@@H](O)[C@H](O)[C@H](O)CO.O=C(O)c1cccc(NC(=O)[C@H](Cc2ccccc2)NC(=O)c2cc3[nH]cnc3cc2C(=O)NCC23CC4CC(CC(C4)C2)C3)c1 | 1.1 | 6.40 | 39% | 5.30 |  | 
O=C(O)c1cc(NC(=O)c2[nH]c(-c3ccccc3)nc2CCC23CC4CC(CC(C4)C2)C3)cc(C(=O)O)c1 |  | 6.20 |  | 5.20 |  | 
O=C(O)c1cc(NC(=O)c2cc(-c3ccccc3)[nH]c2CC23CC4CC(CC(C4)C2)C3)cc(C(=O)O)c1 |  | 6.90 |  | 5.10 |  | 
CNC[C@H](O)[C@@H](O)[C@H](O)[C@H](O)CO.O=C(NCC12CC3CC(CC(C3)C1)C2)c1cc2nc[nH]c2cc1C(=O)N[C@@H](Cc1ccccc1)C(=O)Nc1cc(CO)cc(CO)c1 | 3.7 |  | 22% | 5.40 |  | 
CNC[C@H](O)[C@@H](O)[C@H](O)[C@H](O)CO.O=C(O)c1cc(NC(=O)c2cc(-c3ccc4ccccc4c3)[nH]c2CC2CCCCCC2)cc(C(=O)O)c1 | 1.4 | 6.70 |  | 5.60 | 59% | 
CN(C(=O)c1cc2[nH]cnc2cc1C(=O)NCC12CC3CC(CC(C3)C1)C2)[C@@H](Cc1ccccc1)C(=O)Nc1cc(C(=O)O)cc(C(=O)O)c1 |  | 7.60 |  |  |  | 0.7
O=C(O)c1cc(NC(=O)c2[nH]c(-c3ccccc3)nc2CC23CC4CC(CC(C4)C2)C3)cc(C(=O)O)c1 |  | 6.80 |  | 5.50 |  | 
O=C(O)c1cc(NC(=O)[C@H](Cc2ccccc2)NC(=O)C2C3c4ccccc4C(c4ccccc43)C2C(=O)NCC23CC4CC(CC(C4)C2)C3)cc(C(=O)O)c1 (some centres not stated) |  |  |  | 5.70 |  | 
CN(C(=O)[C@H](Cc1ccccc1)NC(=O)c1cc2[nH]cnc2cc1C(=O)NCC12CC3CC(CC(C3)C1)C2)c1cc(C(=O)O)cc(C(=O)O)c1 |  |  |  | 5.40 |  | 2
O=C(O)c1cc(NC(=O)c2[nH]c(-c3ccccc3)nc2CC2CCCCCC2)cc(C(=O)O)c1 |  |  |  | 5.10 |  | 
O=C(O)c1cc(NC(=O)c2cc(-c3ccccc3)[nH]c2CC2CCCCCC2)cc(C(=O)O)c1 |  | 6.60 |  | 5.10 |  | 
O=C(O)CCNC(=O)c1cc(-c2ccccc2)[nH]c1CC12CC3CC(CC(C3)C1)C2 |  | 5.50 |  | 5.00 |  | 
CNC[C@H](O)[C@@H](O)[C@H](O)[C@H](O)CO.O=C(O)c1cccc(NC(=O)c2cc(-c3ccc4ccccc4c3)[nH]c2CC2CCCCCC2)c1 | 2.9 | 5.90 |  | 5.40 | 6% | 
O=C(O)c1cc(NC(=O)[C@H](Cc2ccccc2)NC(=O)c2cc3cc[nH]c3cc2C(=O)NCC23CC4CC(CC(C4)C2)C3)cc(C(=O)O)c1 |  | 9.00 |  | 5.40 |  | 
CNC[C@H](O)[C@@H](O)[C@H](O)[C@H](O)CO.O=C(Nc1cc(CO)cc(CO)c1)c1[nH]c(-c2ccc3ccccc3c2)nc1CC1CCCCCC1 | > 4 | 5.40 |  | 5.50 | 1% | 
O=C(O)c1cc(NC(=O)c2cc(-c3ccccc3)[nH]c2CCC23CC4CC(CC(C4)C2)C3)cc(C(=O)O)c1 |  | 6.70 |  | 5.30 |  | 
O=C(O)c1cc(NC(=O)c2[nH]c(-c3ccc4[nH]ccc4c3)nc2CC2CCCCCC2)cc(C(=O)O)c1 |  | 6.00 |  | 5.30 |  | 
O=C(O)c1cc(NC(=O)[C@H](Cc2ccccc2)NC(=O)c2ccccc2C(=O)NCC23CC4CC(CC(C4)C2)C3)cc(C(=O)O)c1 |  | 7.50 |  |  |  | 
CNC[C@H](O)[C@@H](O)[C@H](O)[C@H](O)CO.O=C(O)c1cccc(NC(=O)c2[nH]c(-c3ccc4ccccc4c3)nc2CC2CCCCCC2)c1 | 2.8 | 6.10 |  |  | 5% | 
CNC[C@H](O)[C@@H](O)[C@H](O)[C@H](O)CO.O=C(O)c1cc(NC(=O)c2[nH]c(-c3ccc4ccccc4c3)nc2CC2CCCCCC2)cc(C(=O)O)c1 | 0.7 |  |  | 5.50 | 53% | 
